Tested on: MS2 coat protein
Assay: apparent Kd, MS2 coat protein; higher = weaker binding; RNA-MaP array; FMN 200 µM where present
Outline: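 The apparent Kd is the median of filtered binding-curve fits, one per cluster, to green signal normalised to red-channel RNA signal and control-cluster median Fmax. The clusters were on Illumina sequencing chips, and stalled E. coli RNA polymerase had transcribed the designs on them. Titration used SNAP-549-labelled MS2 coat protein from 0.7 or 1.5 nM, doubling to 3 µM, without and then with constant ligand, in 100 mM Tris-HCl pH 7.5, 80 mM KCl, 4 mM MgCl2, BSA, DTT, yeast tRNA and Tween-20.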

[1] = designed as: OFF switch for flavin mononucleotide, no ligand
[2] = ligand present: flavin mononucleotide, designed as: OFF switch for flavin mononucleotide
[3] = designed as: ON switch for flavin mononucleotide, no ligand
[4] = ligand present: flavin mononucleotide, designed as: ON switch for flavin mononucleotide

Row | Sequence | apparent Kd [1] | apparent Kd [2] | apparent Kd [3] | apparent Kd [4]
1 | CUUUAGUGAGGAUAUCAGUAGUAAUACAAUAGUAUUACUACUGAGAAGGCACAUGAGGAUCACCCAUGUUUCUC | 31 nM | 136 nM | – | –
2 | GCGUCAGAAUUAAUUGUGACAGGCAGAAGGCUAUAUCUUAUGUCAGACAUGAGGAUCACCCAUGUAGAGGAUAUGCAGUUACAC | 10.6 nM | 17.9 nM | – | –
3 | GUUGUAUUAAGUUCAUACUAUAUGAUAGAAGGUGAAAGAUAGACAUGAGGAUCACCCAUGUAAUUCAAGGAUAUGUAGUUACUC | – | – | 28.4 nM | 20.4 nM
4 | GCCAGUUAUGUAGGAUAUGCGAGGCGAGCCUGAGCAGAAGGACAUGAGGAUCACCCAUGUAUUGCGGUUUAUGUUCAGAUCGCU | 15.9 nM | 18.2 nM | – | –
5 | GGGCUGUCAGGAUAUGGGCCCGGGCCCGAAAGGGCCCGGGUUUAGAAGGGACAUGAGGAUCACCCAUGUGGCCC | 32.5 nM | 37.2 nM | – | –
6 | UUUAUAUAGUAAGGAUAUGUAUUAUUUUUGUCAACAGAAGGUACUGACAUGAGGAUCACCCAUGUUUUAGUGUGGGCAUGUAGU | 219 nM | 283 nM | – | –
7 | UUCCUCUUUGUGAGGAUAUCGUCCGUUUUUUGUUACGAGAAGGCACAUGAGGAUCACCCAUGUUUUUUGUUUUU | 20.4 nM | 68.3 nM | – | –
8 | GAUAGAGAGCAGGAUAUCUUGGAUAAGUAUUGUAGAGAAGGGCUCACAUGAGGAUCACCCAUGUGGUCCUAGAU | 14.2 nM | 34.2 nM | – | –
9 | GGACGACACAUUAACAUGAGGAUCACCCAUGUCUCUUGACAUGAGGAUAUGGAUCCUAAUUGGAUCCAGAAGGCAUGGUCGUCC | – | – | 1130 nM | 93.5 nM
10 | UGUGAGAUGAUGUUAGAUAGGAGAACAUGAGGAUCACCCAUGUAGGAUAUUCAAAGACGAAGAUAGAAGAAGGACAUAGGUAUC | 30.3 nM | 78.2 nM | – | –
11 | AGGAAGUUAGGAUAUGCUGCUCGUCACUUGCGUGAUGAGUAGCAGAAGGGACAUGAGGAUCACCCAUGUAAAAA | 44.2 nM | 22.7 nM | – | –
12 | GCAUCACAUGAGGAUCACCCAUGUCUUCGGAGCGGAGGAUAUGGUCACUGUAAACAGUGGCCAGAAGGCUGGAUGC | – | – | – | 25.5 nM
13 | GCAAAGCCUGACAUGAGGAUCACCCAUGUUAGAUUGUUAUGUCAGGAUAUUGUCUAGAAACUAGACAAGAAGGGAUGCUUUGCC | – | – | 734 nM | 51.3 nM
14 | GUAGCAAUCGGAGGAUAUUCAUACCGGAAACGGACAUGAGGAUCACCCAUGUGGCGAAAGCCUUGGGAGAAGGCCGAUUGCUAC | – | – | 614 nM | 21.2 nM
15 | AUCCGGCGUGUAGGAUAUGGAAAAGAUUAGGAUCCAGAAGGACAUGAGGAUCACCCAUGUACAUGUAAACAGUCAUCACCGGAA | 34.1 nM | 49.6 nM | – | –
16 | CCCUAGAUCCGAGGAUAUACAAUCCGGAAACGGUACAUGAGGAUCACCCAUGUAGAAGGCGGAUCUACAGGUACUAAAGUACCC | 7.3 nM | 9.22 nM | – | –
17 | UCCAACCCUGUGAGGAUAUCGUCCAUUUUUUGUUCCGAGAAGGCACAUGAGGAUCACCCAUGUUUUUUAUUUUU | 28.1 nM | 93.7 nM | – | –
18 | UGGUACUAGGGAGGAUAUGGGAAGAUACAUGAGGAUCACCCAUGUUUAAGAAUGCCGAGAAGCAACUAGAAGGCCCUAGUACCU | – | – | 332 nM | 19.5 nM
19 | AACGAGCAAGAUUAUUAUGAAUAAACAUGAGGAUCACCCAUGUAGGAUAUGCAGUGGAAUACACUGCAGAAGGACAAAAGCUCG | 6.49 nM | 12.9 nM | – | –
20 | GCUUCUUAAUUUCAAACUUACGAUUCAGAAGGUGAAUUUUACACAUGAGGAUCACCCAUGUUACUCAAGGAUAUGAUUUGACUA | – | – | 18.7 nM | 14 nM
21 | GAAUAAUUGAUCCAAUUUUACAACAUGAGGAUCACCCAUGUGCAGGAUAUCGUGUGUGUUAUAUACGAGAAGGGCAAGAACUGU | 381 nM | 448 nM | – | –
22 | CAAAAGUAUAACAAUUUCGAGGCACAGGAUAUGAGUGUGCACAUGAGGAUCACCCAUGUUAUAACUUAGAAGGGUGACCAUUGC | – | – | 265 nM | 443 nM
23 | CAAUUCUGAGGAUAUCGAUUUUUGUACAUGAGGAUCACCCAUGUCCUUUUUAUUUAAUCCCGAGAAGGCAGUGUAU | 23.3 nM | 26.1 nM | – | –
24 | CAGUGCAUUGAGAAGGGACACCGGGAUCCCAACUUCUCUCAUAACGGACAUGAGGAUCACCCAUGUCAGGAUAUCAACGUUUAG | 23.1 nM | 16.7 nM | – | –
25 | GUGAGGUAAGGAUAUAGUAGUGAAGGUAAAAUAUGAGAAUGCUAGAAGGUACAUGAGGAUCACCCAUGUUAGGG | 211 nM | 203 nM | – | –
26 | GUUAAGGUAGGAUAUACGAUAAUAUAGGGUAGAGAUAUAACACAUGAGGAUCACCCAUGUAGAAGGACCAAUUG | 25.3 nM | 75.2 nM | – | –
27 | UAUAUAUAGUAAGGAUAUGUAAUUAUUUGAUAAACAGAAGGUACUGACAUGAGGAUCACCCAUGUUUUAGUGUGGGCAUGUAGA | 88.2 nM | 138 nM | – | –
28 | AGGUAGUCAGGAUAUUAUUUUUAGCGGGAUAACGCUGAGGGUGAGAAGGGACAUGAGGAUCACCCAUGUUUUGA | 258 nM | 191 nM | – | –

From the EternaBench riboswitch data
